Shown is part of a subset that was picked to be rich in hits.
H69AR growth 86K: blocks growth of human H69AR lung tumor cells; 85,000 tested, 6% active; H69AR lung tumor viability, ATP luminescence, 72 h; hits give low values; AID 598; viability, % at 10 µM;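 active = viability at or below 40%; inactive = viability above 40%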;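 note: multidrug resistant small cell line overexpressing MRP-1 efflux transporter; 100% = mean luminescence of untreated control wells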
Phagocytosis inh: inhibitors of macrophage phagocytosis. J774A.1 macrophage IgG-bead phagocytosis, imaging. inhibition, % at 5 µM. 110,000 tested, 0.07% active;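 active = inhibition above the mean of the plate negative controls plus 5 SD, cut at about 13% in these data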;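 note: phagocytic index as fraction of beads internalized from green versus red external bead signal; plate controls were DMSO negative control for no effect and cytochalasin-D positive control for full effect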
HUVEC inhibit: human endothelial cell proliferation inhibition; HUVEC proliferation, CellTiter-Glo luminescence, 72 h; hits give low values; viability, % at 10 µM (by protocol); AID 648; 86,000 tested, 1.1% active;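 active = viability at or below 30%; inactive = viability above 30%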;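 note: 100% = median luminescence of DMSO-only cell control wells on each plate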
Fibroblast inh: blocks proliferation of human lung fibroblasts; LL 47 human lung fibroblast viability, ATP luminescence; hits give low values; viability, % at 10 µM; 85,000 tested, 1.1% active;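 active = viability at or below 50% in the single dose screen; inactive = viability above 50%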;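 note: compound exposure lasted 72 h before the ATP readout; 100% = median luminescence of untreated cell-only wells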
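Times – overnight cell rest, 72 h compound treatment at 37 °C · Test system – human lung fibroblast line LL 47, low passage · Amount – 1,150 cells in each well · Controls – cell-only wells, no compound · Doses – 0.1% DMSO in all compound wells · Measured by – CellTiter-Glo luminescence · Buffer or medium – IMEM plus 15% FBS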
HCT116 bCat-KO: beta-catenin-lacking colon tumor cell growth suppression; AID 818; HCT116 beta-catenin knockout viability, CellTiter-Glo, 60 h; hits give low values; 140,000 tested, 1.5% active; viability, % at 10 µM;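 active = viability at or under a set limit, the compound median less 4 SD, cut at about 6% in these data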;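 note: 0% = Hyamine 1622 control at 20 µM and 100% = untreated cell control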
PTEN del growth: growth suppressors of cells with PTEN tumor suppressor deletion | HCT116 PTEN-null viability, CellTiter-Glo, 60 h; hits give low values | viability, % at 10 µM | 140,000 tested, 1.2% active;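 active = viability at or below a set limit, 4 SD under the median of all tested compounds, cut at about 3.7% in these data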;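 note: PTEN knockout HCT116 line with beta catenin targeted HCT116 as companion control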
* = called active by the depositor; x = not tested or not shown.

SMILES	H69AR growth 86K	Phagocytosis inh	HUVEC inhibit	Fibroblast inh	HCT116 bCat-KO	PTEN del growth
N#Cc1ccc(NC(=O)Nc2ccc(Cl)cc2)cc1	7.1*	-0.7	34.6	38.6*	4.0*	3.4*
N=c1c(-c2nc3ccccc3[nH]2)cc(C(=O)c2cccs2)nn1-c1ccccc1	5.4*	x	69.7	85.8	46.9	54.1
O=C(Nc1ccncc1)C1CCCN(S(=O)(=O)c2cccc3cccnc23)C1 (centres undefined)	23.9*	0.0	66.9	57.5	23.4	22.8
CCCOc1ccc(C(=O)NNC(=S)NC(=O)CC)cc1	x	x	x	x	5.5*	5.8
S=c1nc(C2CCCCC2)[nH][nH]1	88.0	-0.4	103.9	99.3	96.1	109.4
CCCCNC(=O)C(Sc1ccccc1)c1ccccc1 (centres undefined)	x	5.7	x	x	93.3	89.0
Cc1csc(NC(=O)c2nc(-c3ccccc3)n(-c3ccccc3)n2)n1	26.1*	-0.5	102.5	x	49.6	49.7
COc1cccc(N=Nc2c(N)[nH]n3c(=O)cc(-c4ccccc4)nc23)c1	x	x	x	x	3.1*	11.6
CCOC(=O)c1cnc(-n2nc(C)cc2C)nc1NC	95.1	0.7	113.1	103.5	79.1	86.9
CCCCn1c(CNC(=O)C23CC4CC(CC(C4)C2)C3)nnc1SC(C)CC (centres undefined)	x	-8.1	x	x	40.1	42.3
CC(C)COc1ccc(C(=O)Nc2ccc(NC(=O)c3ccco3)c(Cl)c2)cc1	6.7*	x	36.6	86.7	39.3	41.2
COc1ccccc1C1C2C(=O)N(c3ccccc3)C(=O)C2ON1c1ccccc1 (centres undefined)	87.9	-2.3	90.5	103.2	89.6	98.4
Cc1ccnc(NS(=O)(=O)c2ccc(NC(=O)c3ccc(S(=O)(=O)N4CC(C)OC(C)C4)cc3)cc2)n1 (centres undefined)	x	1.6	x	x	101.0	98.2
COc1ccc(NC(=O)CSc2nnc(-c3cccs3)n2-c2ccccc2)cc1	45.6	-0.4	20.9*	38.9*	52.5	50.5
Cc1[nH]n2c(=O)c3c(nc2c1-c1ccccc1)CCC3	24.9*	0.2	79.9	96.3	97.0	82.8
COc1ccc(Cl)cc1S(=O)(=O)n1cnc2ccccc21	17.4*	-3.5	58.1	80.0	91.9	97.4
CCS(=O)(=O)c1ccc2oc(SCC(=O)NC3CCCC(C)C3C)nc2c1 (centres undefined)	87.4	2.8	88.3	89.7	59.2	70.9
C=C(C)C1Cc2c(C)nn(-c3nc(C)cc(C)n3)c2C1 (centres undefined)	3.2*	-0.3	92.1	87.6	68.9	67.6
Cc1ccc(-n2c(C)cc(/C=C3\NC(=O)NC3=O)c2C)c(C)c1	x	-3.7	x	x	84.6	83.6
COc1cc2c(=O)n(Cc3ccccc3)c(=O)n(CC(=O)NCCc3ccccc3)c2cc1OC	33.4*	1.0	75.9	64.5	67.3	32.5
Cc1cccc(C(=O)Nc2sc(C)c(-c3ccccc3)c2C#N)c1	x	-1.2	x	x	70.2	68.9
Cc1ccc(C2(CCNS(=O)(=O)c3ccc(C)cc3)CCOC(C(C)C)C2)cc1 (centres undefined)	x	-5.0	x	x	76.4	84.5
Cc1nnc(SCC(=O)Nc2cccc(S(=O)(=O)N(C)c3ccccc3)c2)s1	x	4.6	x	x	70.3	66.6
COc1ccccc1-c1nc(C(N)=O)c2[nH]c(=O)n(-c3cccc(C)c3)c2n1	x	-0.8	x	x	94.5	82.5
CCN(CC)CCCNc1nc2cc(OC)c(OC)cc2c2nc(-c3ccccc3)nn12	6.5*	x	26.3*	1.8*	0.8*	0.8*
SMILES	H69AR growth 86K	Phagocytosis inh	HUVEC inhibit	Fibroblast inh	HCT116 bCat-KO	PTEN del growth
O=C(CSc1nnc(-c2cccs2)n1-c1ccccc1)c1ccc2c(c1)OCCO2	16.8*	-0.6	33.8	77.1	x	x
CCOC(=O)N1CCC(Nc2ncnc3c2cnn3-c2ccccc2)CC1	28.1*	x	92.9	98.8	93.1	92.0
COc1cc(NC(=O)c2ccco2)c(OC)cc1NC(=O)Nc1ccc(Cl)cc1	11.2*	-1.5	78.0	109.3	24.1	25.7
CCN(C(=O)c1coc(=O)c(Br)c1)c1ccc2c(c1)OCO2	2.0*	-0.4	76.7	92.0	83.2	84.9
CCn1cc([N+](=O)[O-])c(C(=O)Nc2ccn(Cc3ccccc3F)n2)n1	x	-0.5	x	x	96.0	97.1
CCOc1ccc2nc(NC3=NC(C)(C)C=C(C)N3)nc(C)c2c1	x	-1.7	x	x	5.0*	12.2
CCOC(=O)c1cc(CC)sc1NC(=O)CCC(=O)O	85.2	-4.6	91.7	91.3	94.7	95.9

From PubChem BioAssay
